# Measurements published in ChEMBL document CHEMBL5096187, “Efficient Synthesis and Bioevaluation of Novel Dual Tubulin/Histone Deacetylase 3 Inhibitors as Potential Anticancer Agents” (J Med Chem, 2021).
# Calls of active or inactive are those of the source. No cut-off for these calls is given here.
# Experiments:
# [1] = Toxicity in C57BL/6 mouse allografted with mouse B16-F10 cells assessed as body weight loss at 10 mg/kg, ip administered for 14 days; conditions: in vivo, 336 h
# B16-F10 [2] = assay: Antitumor activity against mouse B16-F10 cells allografted in C57BL/6 mouse assessed as tumor growth inhibition at 10 mg/kg, ip administered for 14 days; format: functional; conditions: B16-F10, 336 h, time 14 day, read-out: TGI
# Procedure, shortened: (§1)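 C57BL/6 mice were inoculated subcutaneously with 3×10⁵ B16-F10 cells in PBS and randomized (n = 8). Drugs in ethanol/polyoxyethylene castor oil/saline (1.25:1.25:7.5) or vehicle alone were given i.p. once daily for 14 days. Mice were sacrificed at day 14 and tumors weighed; TGI(%) = [1 − Wt/Wv] × 100 using mean tumor weights.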
# Jurkat = assay: Antiproliferative activity against human Jurkat cells assessed as inhibition of cell viability measured for 48 hrs by microplate reader based CCK-8 assay; format: functional
# B16-F10 [3] = assay: Induction of apoptosis in mouse B16-F10 cells assessed as early apoptotic cells at 100 nM incubated for 48 hrs by Annexin V-FITC/PI analysis (reference value: 1.68 %); format: functional
# B16-F10 [4] = assay: Antitumor activity against mouse B16-F10 cells allografted in C57BL/6 mouse assessed as tumor growth inhibition at 10 mg/kg, ip administered for 14 days in presence of Entinostat; format: functional; conditions: B16-F10, 336 h, time 14 day, read-out: TGI
# Procedure, shortened: as §1
# B16-F10 [5] = assay: Antiproliferative activity against mouse B16-F10 cells assessed as inhibition of cell viability measured for 48 hrs by microplate reader based MTT assay; format: functional; conditions: B16-F10, 48 h
# Procedure, shortened: (§2)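 Cells grown in RPMI-1640 with 10% FBS and seeded at 5000 cells/well. After overnight attachment, compound was added in medium with 0.1% DMSO for 48 h at 37 °C. Read-out was MTT for HCT-116, B16-F10 and A549, and CCK-8 for Jurkat (0.5 mg/mL, 4 h), with absorbance at 570 nm. IC50 from nonlinear regression; at least three independent experiments.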
# [6] = In vivo inhibition of HDAC in tumor of mouse B16-F10 cells xenografted in C57BL/6 mouse assessed as increase in acetylated histone-H3 expression in presence of Entinostat by […] immunohistochemistry method; format: functional; set-up: scale not given: the % may be the effect or the level left
# Procedure, shortened: (§3)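 Tumors from the 14-day i.p. B16-F10 study were formalin-fixed and paraffin-embedded. Sections were deparaffinized, treated with 3% H2O2, and antigen-retrieved at pH 9 and 80 °C overnight. Blocked with milk, incubated with anti-Ac-H3 at 4 °C overnight, then IgG secondary and hematoxylin counterstain. Ac-H3-positive ratio quantified from images.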
# [7] = Antiproliferative activity against human YCC3/7 cells assessed as inhibition of cell viability; format: functional, cell-based
# Tubulin (Sus scrofa) = Tubulin (Sus scrofa) (UniProt P02554+P02550); assay: Inhibition of pig brain tubulin polymerization at 10 uM measured after 20 mins by spectrometric method relative to control
# Chain of Tubulin (Sus scrofa) (P02550 whole entry, looked up): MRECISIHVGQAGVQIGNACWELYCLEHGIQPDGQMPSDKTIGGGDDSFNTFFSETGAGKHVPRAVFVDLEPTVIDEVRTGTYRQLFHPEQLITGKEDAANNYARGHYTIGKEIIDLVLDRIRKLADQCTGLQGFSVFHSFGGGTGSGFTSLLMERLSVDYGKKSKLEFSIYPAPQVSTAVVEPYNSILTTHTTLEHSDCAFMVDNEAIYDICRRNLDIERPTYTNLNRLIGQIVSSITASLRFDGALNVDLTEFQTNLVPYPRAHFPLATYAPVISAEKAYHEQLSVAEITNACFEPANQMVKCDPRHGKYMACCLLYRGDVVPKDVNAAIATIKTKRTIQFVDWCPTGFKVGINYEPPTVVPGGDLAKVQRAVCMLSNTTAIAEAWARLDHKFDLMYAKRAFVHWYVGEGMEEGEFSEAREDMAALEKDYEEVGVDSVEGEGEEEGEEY
# Chain of Tubulin (Sus scrofa) (P02554 whole entry, looked up): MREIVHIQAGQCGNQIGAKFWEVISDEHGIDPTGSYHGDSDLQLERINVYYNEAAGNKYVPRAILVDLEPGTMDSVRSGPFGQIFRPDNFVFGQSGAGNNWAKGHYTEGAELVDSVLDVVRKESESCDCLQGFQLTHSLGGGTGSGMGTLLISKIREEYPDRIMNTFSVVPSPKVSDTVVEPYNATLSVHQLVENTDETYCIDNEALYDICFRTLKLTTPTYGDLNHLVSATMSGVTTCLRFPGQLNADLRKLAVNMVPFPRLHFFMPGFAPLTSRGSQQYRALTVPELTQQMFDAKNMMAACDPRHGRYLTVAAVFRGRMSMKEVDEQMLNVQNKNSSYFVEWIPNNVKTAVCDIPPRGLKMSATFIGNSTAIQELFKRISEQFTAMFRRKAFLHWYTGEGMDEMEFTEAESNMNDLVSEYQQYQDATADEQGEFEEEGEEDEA
# Procedure, shortened: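 Pig brain tubulin was purified by three assembly/disassembly cycles and then phosphocellulose chromatography. Compound at 10 μM in PEM buffer with 1 mM GTP and 5% glycerol at 37 °C. Polymerization followed at 340 nm; inhibition taken at 20 min versus vehicle control.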
# B16-F10 [8] = assay: Inhibition of cell migration in mouse B16-F10 cells assessed as reduction in wound area measured at 100 nM incubated for 24 hrs by wound healing assay; format: functional; set-up: scale not given: the % may be the effect or the level left
# Procedure, shortened: (§4)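 Confluent B16-F10 monolayers, seeded overnight, were scratched with a pipette tip and washed to remove debris. Cells were then treated, and phase-contrast images were taken at 0 and 24 h. Migration distance or wound area measured manually against DMSO control; n = 3.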
# HCT-116 = assay: Antiproliferative activity against human HCT-116 cells assessed as inhibition of cell viability measured for 48 hrs by microplate reader based MTT assay; format: functional; conditions: HCT-116, 48 h
# Procedure, shortened: as §2
# B16-F10 [9] = assay: Inhibition of cell migration in mouse B16-F10 cells assessed as reduction in wound area ratio measured at 100 nM incubated for 24 hrs by wound healing assay; format: functional; set-up: scale not given: the % may be the effect or the level left
# Procedure, shortened: as §4
# [10] = Cardiotoxicity in C57BL/6 mouse ssessed as shortening of QTc level in presence of Entinostat by ECG analysis; format: toxicity
# Procedure, shortened: (§5)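 Mice aged 6–8 weeks dosed by intragastric gavage once daily for 14 days; ECG and heart rate recorded on a PowerLab system.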
# B16-F10 [11] = assay: Induction of apoptosis in mouse B16-F10 cells assessed as late apoptotic cells at 100 nM incubated for 48 hrs by Annexin V-FITC/PI analysis (reference value: 0.00 %); format: functional
# [12] = Toxicity in C57BL/6 mouse allografted with mouse B16-F10 cells assessed as morphological abnormalities in kidney at 10 mg/kg, ip administered for 14 days by H and E staining based analysis; format: organism-based; conditions: in vivo, 336 h, time 14 day
# Procedure, shortened: (§6)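 C57BL/6 mice with subcutaneous B16-F10 allografts, n = 8 per group, given i.p. injections once daily for 14 days. Single agents at 10 mg/kg; combination at 5 + 5 mg/kg. Vehicle: ethanol/polyoxyethylene castor oil/saline 1.25:1.25:7.5. Liver and kidney fixed in 4% paraformaldehyde, paraffin-embedded, H&E stained and examined by microscopy.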
# B16-F10 [13] = assay: Induction of cell cycle arrest in mouse B16-F10 cells assessed as accumulation of cells in G2/M phase at 100 nM measured after 48 hrs by PI/RNaseA staining based flow cytometry analysis (Rvb= 5.76%); format: functional
# [14] = Antiproliferative activity against human YCC-11 cells assessed as inhibition of cell viability; format: functional, cell-based
# B16-F10 [15] = assay: Induction of apoptosis in mouse B16-F10 cells assessed as necrotic cells at 100 nM incubated for 48 hrs by Annexin V-FITC/PI analysis (reference value: 0.012 %); format: functional
# B16-F10 [16] = assay: Induction of apoptosis in mouse B16-F10 cells assessed as viable cells at 100 nM incubated for 48 hrs by Annexin V-FITC/PI analysis (reference value: 98.3 %); format: functional; conditions: read-out: Activity
# B16-F10 [17] = assay: Antiproliferative activity against mouse B16-F10 cells assessed as inhibition of cell viability measured for 48 hrs in presence of Entinostat by microplate reader based MTT assay; format: functional; conditions: B16-F10, 48 h
# Procedure, shortened: as §2
# B16-F10 [18] = assay: Antitumor activity against mouse B16-F10 cells allografted in C57BL/6 mouse assessed as reduction in tumor weight at 10 mg/kg, ip administered for 14 days in presence of Entinostat; format: functional, organism-based; conditions: time 14.0 day
# Procedure, shortened: as §1
# A549 = assay: Antiproliferative activity against human A549 cells assessed as inhibition of cell viability measured for 48 hrs by microplate reader based CCK-8 assay; format: functional; conditions: A549, 48 h
# [19] = Cardiotoxicity in C57BL/6 mouse ssessed as shortening of QTc level by ECG analysis; format: toxicity
# Procedure, shortened: as §5
# [20] = Toxicity in C57BL/6 mouse allografted with mouse B16-F10 cells assessed as morphological abnormalities in kidney at 5 mg/kg, ip administered for 14 days in presence of Entinostat by H and E staining based analysis; format: organism-based; conditions: in vivo, 336 h, time 14 day
# Procedure, shortened: as §6
# Tubulin = Tubulin (Sus scrofa, UniProt P02554+P02550); assay: Inhibition of pig brain tubulin polymerization by spectrometric method
# Procedure, shortened: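 Phosphocellulose-purified pig brain tubulin mixed with graded compound concentrations in PEM buffer (100 mM PIPES, 1 mM MgCl2, 1 mM EGTA) plus 1 mM GTP and 5% glycerol. Absorbance at 340 nm and 37 °C; plateau absorbance used to calculate IC50.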
# [21] = Cardiotoxicity in C57BL/6 mouse ssessed as shortening of QTc level in presence of (2-phenylthiazol-4-yl)(3,4,5-trimethoxyphenyl)methanone by ECG analysis; format: toxicity
# Procedure, shortened: as §5
# B16-F10 [22] = assay: cells; conditions: Mus musculus, B16-F10, 48 h
# B16-F10 [23] = assay: Antitumor activity against mouse B16-F10 cells allografted in C57BL/6 mouse assessed as tumor growth inhibition at 10 mg/kg, ip administered for 14 days in presence of (2-phenylthiazol-4-yl)(3,4,5-trimethoxyphenyl)methanone; format: functional; conditions: B16-F10, 336 h, time 14 day, read-out: TGI
# Procedure, shortened: as §1
# [24] = In vivo inhibition of HDAC in tumor of mouse B16-F10 cells xenografted in C57BL/6 mouse assessed as increase in acetylated histone-H3 expression by […] immunohistochemistry method; format: functional; set-up: scale not given: the % may be the effect or the level left
# Procedure, shortened: as §3
# B16-F10 [25] = assay: Antitumor activity against mouse B16-F10 cells allografted in C57BL/6 mouse assessed as reduction in tumor weight at 10 mg/kg, ip administered for 14 days in presence of (2-phenylthiazol-4-yl)(3,4,5-trimethoxyphenyl)methanone; format: functional, organism-based; conditions: time 14.0 day
# Procedure, shortened: as §1
# [26] = In vivo inhibition of HDAC in tumor of mouse B16-F10 cells xenografted in C57BL/6 mouse assessed as increase in acetylated histone-H3 expression in presence of (2-phenylthiazol-4-yl)(3,4,5-trimethoxyphenyl)methanone by […] immunohistochemistry method; format: functional; set-up: scale not given: the % may be the effect or the level left
# Procedure, shortened: as §3
# [27] = Toxicity in C57BL/6 mouse allografted with mouse B16-F10 cells assessed as morphological abnormalities in kidney at 5 mg/kg, ip administered for 14 days in presence of (2-phenylthiazol-4-yl)(3,4,5-trimethoxyphenyl)methanone by H and E staining based analysis; format: organism-based; conditions: in vivo, 336 h, time 14 day
# Procedure, shortened: as §6
# B16-F10 [28] = assay: Upregulation of AC-H3 in mouse B16-F10 cells incubated for 12 hrs by Western blot analysis; format: functional, cell-based; conditions: dose 20-200 nM, DDE = dose-dependent effect
# Procedure, shortened: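 B16-F10 cells (5 × 10⁵/well) treated 12 h with DMSO or compound, lysed in RIPA buffer. 30 μg protein separated by SDS-PAGE and blotted onto PVDF. Blocked 5% BSA 2 h, primary antibody overnight at 4 °C, secondary 1.5 h. Ac-H3 probed, with histone H3 and GAPDH as loading controls; band density quantified; three independent experiments.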
IC50 (Jurkat) [nM],IC50 (B16-F10 [5]) [nM],IC50 (HCT-116) [nM],IC50 (A549) [nM],Structure (SMILES),Activity [1],inhibition in vivo at 10 mg/kg (B16-F10 [2]) [%],Activity (B16-F10 [3]) [%],IC50 [7] [nM],Activity (B16-F10 [11]) [%],Activity [12],Activity (B16-F10 [13]) [%],IC50 [14] [nM],Activity (B16-F10 [15]) [%],viability at 0.1 µM (B16-F10 [16]) [%],Activity [19],also measured
30,980,70,190,COc1cc(C(=O)c2csc(-c3ccccc3)n2)cc(OC)c1OC,Non-Toxic,25,29.1,1940,0.49,Non-Toxic,76.58,1690,0.75,60.7,Toxic,inhibition in vivo at 10 mg/kg (B16-F10 [4]): 53%; Activity [6]: 16.3%; inhibition (Tubulin (Sus scrofa)): 78%; Activity (B16-F10 [8]): 16.2%; Activity (B16-F10 [9]): 16.24%; Activity [10]: Non-Toxic; IC50 (B16-F10 [17]): 1150 nM; Activity (B16-F10 [18]): Active; Activity [20]: Non-Toxic; IC50 (Tubulin): 7900 nM
690,2260,1720,1710,Nc1ccccc1NC(=O)c1ccc(CNC(=O)OCc2cccnc2)cc1 [ENTINOSTAT],Non-Toxic,47,16.3,12900,22.4,Non-Toxic,42.17,5560,1.37,59.9,Toxic,Activity [21]: Non-Toxic; IC50 (B16-F10 [22]): 1150 nM; inhibition in vivo at 10 mg/kg (B16-F10 [23]): 53%; Activity [24]: 27.9%; Activity (B16-F10 [25]): Active; Activity [26]: 16.3%; Activity [27]: Non-Toxic; Activity (B16-F10 [28]): Dde
